Compound activity from PubChem.
Rows were chosen to be rich in hits. Some 1.7% of all compounds tested hit in one or more screens of this group.
IDE cell inh = human IDE inhibitors in live cells, primary screen, fluorescence polarization, HEK cells, FAbetaB substrate. 0.41% of 320,000 active. inhibition, % at 5.59 µM. FAbetaB cleavage. Insulin-degrading enzyme (Homo sapiens), P14735;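 active = percent inhibition above the average of all tested compounds plus 3 SD, set per screening campaign, cut at about 16% in these data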;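 also: IDE supplied by intact live HEK cells; FP after avidin binding of uncleaved biotin substrate so inhibition keeps polarization high; 0% = DMSO wells and 100% = 60 µM reference IDE inhibitor Ii1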
Rpn11 block = Rpn11 (PSMD14) deubiquitinase inhibitors, primary screen, biochemical, fluorescence polarization, uHTS | human 26S proteasome, Ub4-pepOG fluorescence polarization; 20S core pre-blocked with epoxomicin | inhibition, % at 20 µM | 0.59% of 360,000 active | AID 588493, 2011;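 active = inhibition at 20 µM, scaled to each plate's controls, above about 33%, limit read from the data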
HNF4A DNA FP = change in binding of human HNF4A to DNA, primary screen, biochemical, fluorescence polarization, FITC-DNA; activity change, % at 10 µM; Hepatocyte nuclear factor 4-alpha (Homo sapiens), P41235; 1 h; AID 1224865, 2016; 0.3% of 360,000 active; in the data active = activity change above about 30%, passing the limit was not always enough
Target sequence (P41235 whole entry, looked up): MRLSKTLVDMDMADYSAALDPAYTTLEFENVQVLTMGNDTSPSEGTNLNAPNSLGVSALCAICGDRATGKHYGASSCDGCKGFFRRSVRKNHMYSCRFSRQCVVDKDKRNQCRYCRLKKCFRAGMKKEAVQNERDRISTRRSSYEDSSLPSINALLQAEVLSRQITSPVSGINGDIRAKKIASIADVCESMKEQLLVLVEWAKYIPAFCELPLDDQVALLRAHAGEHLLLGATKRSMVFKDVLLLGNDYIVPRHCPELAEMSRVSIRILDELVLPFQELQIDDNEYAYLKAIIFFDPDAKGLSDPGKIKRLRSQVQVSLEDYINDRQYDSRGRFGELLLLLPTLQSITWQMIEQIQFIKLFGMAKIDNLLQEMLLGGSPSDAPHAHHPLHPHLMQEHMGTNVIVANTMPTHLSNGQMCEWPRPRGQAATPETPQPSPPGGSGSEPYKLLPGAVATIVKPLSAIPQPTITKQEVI
CSN deneddyl inh = inhibitors of CSN-mediated cullin deneddylation, primary screen, biochemical, fluorescence polarization, uHTS; inhibition, % at 12.5 µM; COP9 signalosome complex subunit 5 (Homo sapiens), Q92905; 0.38% of 360,000 active; Purified CSN, SCF-Nedd8-OG deneddylation; AID 651999, 2013;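 active = pattern-corrected inhibition above about 35%, with an unprinted fluorescence ratio check between 0.5 and 1.5, limit read from the data, passing the limit was not always enough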;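 also: 0% = enzyme with substrate and 100% = substrate without enzyme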
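test system = HEK293T-derived human Csn5 enzyme | amount = 0.24 nM Csn5 enzyme, final concentration | medium = Tris/NaCl/DTT buffer, pH 7.5 | schedule = 90 min reaction at room temperature | signal = FP | evaluation = inhibition of Csn5 cleavage, % | compound dosing = single dose of 12.5 µM compound with 0.25% DMSO | probe or stimulus = 10 nM SCFSkp2-Nedd8OG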
TPT1 inhibitor = Candida albicans TPT1 enzyme inhibitors, primary screen, biochemical, fluorescence polarization | tRNA 2'-phosphotransferase TPT1 (Candida albicans SC5314) | recombinant caTPT1, FP RNA substrate dephosphorylation | inhibition, % at 5 µM | 0.81% of 300,000 active;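 active = inhibition above the mean of all tested compounds plus 3 SD, set per screening campaign, cut at about 24% in these data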;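 also: plate controls were DMSO alone for no effect and ferristatin control at 100 nM for full effect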
IDE act = human IDE activators in live cells, primary screen, fluorescence polarization, HEK cells, FAbeta-B substrate. Insulin-degrading enzyme (Homo sapiens), P14735. FAbeta-B cleavage; 0% vehicle, 100% cell-free pure enzyme wells. activation, % at 5.96 µM. 0.073% of 340,000 active. AID 493087, 2011;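 active = activation above the mean of all tested compounds plus 3 SD, set per screening campaign, cut at about 17% in these data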
* marks the source's active call; other numbers are inactive results; · = no result shown.

SMILES | IDE cell inh | Rpn11 block | HNF4A DNA FP | CSN deneddyl inh | TPT1 inhibitor | IDE act
Cc1cccc(C)c1NC(=O)C(c1ccccc1)n1c(=O)c(-c2ccccc2)nc2ccccc21 (stereo not given) | · | · | -0.7 | 2.6 | · | ·
CN(Cc1ccccc1)C(=O)c1cccc(NC(=O)Cc2ccc(NC(=O)C3CCN(C(=O)C4CCC4)CC3)cc2)c1 | · | 3.8 | 1.9 | 2.5 | · | 0.8
O=C1OC(c2cccs2)=N/C1=C\c1ccc(-c2ccccc2Cl)o1 | · | 87.4* | 16.6 | 22.7 | · | -0.2
Cn1c(CC(=O)NNC(=O)c2cccnc2)nc2ccccc21 | -1.1 | 6.2 | 5.3 | -7.1 | · | 7.6
COc1ccc(C(=O)Nc2ccc(-c3nnn(CC(=O)N4CCN(C(=O)c5ccco5)CC4)n3)cc2)cc1 | 0.3 | 11.5 | 7.4 | 79.9* | 1.7 | 0.6
Cc1cnc(CNC(=O)c2ccc(OC3CCN(C(=O)C4CC4)CC3)cc2)cn1 | 1.4 | -3.1 | 40.3* | -6.4 | -6.5 | 6.1
CC1(C(=O)NCc2ccccc2)CN(S(C)(=O)=O)CC(=O)N1CCCN1CCOCC1 (stereo not given) | · | · | 2.5 | -1.7 | · | ·
COc1ccc(CCN2C(=O)COc3ccccc3C2C(=O)NCc2ccccc2)cc1OC (stereo not given) | · | · | 1.9 | -3.7 | · | ·
Nc1nc(Nc2ccccc2)nc2ccccc12 | 3.4 | -5.6 | -0.2 | 3.1 | -6.6 | 2.4
O=C(OCC(=O)N1CCN(C(=O)c2ccco2)CC1)c1ccc(S(=O)(=O)N2CCCCC2)cc1 | 5.0 | -3.3 | 50.0* | -1.4 | -0.1 | 0.6
N#CCSc1nc2c(sc(=S)n2Cc2ccco2)c(=O)n1-c1ccc(F)cc1 | -3.6 | 10.1 | 57.6* | 5.0 | 0.8 | 5.4
Nc1nccc(/C=C/c2c(F)cccc2Cl)n1 | -0.4 | 9.4 | 4.2 | 1.9 | -2.4 | -5.8
CC(=O)Nc1ccc(S(=O)(=O)c2ccc(C)cc2)cc1 | -5.5 | 0.4 | 34.4* | 5.1 | -1.1 | 3.7
CCS(=O)(=O)C1=NN2C(=N)/C(=C\c3ccc(OS(=O)(=O)c4ccccc4)cc3)C(=O)N=C2S1 | 5.9 | 11.4 | -3.2 | 8.8 | 0.5 | 5.9
Cc1ccc(C2=N/C(=C\c3c(C)nn(-c4ccccc4)c3N3CCCC3)C(=O)O2)cc1 | -1.3 | 16.1 | -1.5 | 3.3 | 1.7 | -1.1
N#CC(C(=O)NCCc1ccccc1)c1nc2ccccc2nc1N1CCOCC1 (stereo not given) | 2.3 | · | 49.1 | 39.0* | 1.6 | -0.9
CN(C)c1ccc(C=C2SC(=S)N(Cc3ccco3)C2=O)cc1 | · | · | 128.1 | -71.8 | · | ·
Cc1cc(C)c2sc(NC(=O)C3=COCCO3)nc2c1 | 9.4 | -3.6 | 2.8 | 1.9 | -1.9 | -0.7
Cc1cccc(C)c1NC(=O)C(c1ccccc1OC(F)(F)F)N1CCN(C)CC1 (stereo not given) | · | · | -1.9 | -4.9 | · | ·
O=C(CCN1C(=O)c2ccccc2C1=O)c1ccccc1 | · | 6.8 | -0.9 | 6.0 | · | ·
CCc1ccc([C@H]2[C@@H]3C(=O)C[C@@H]4C(=O)NC(=O)[C@@H]4[C@@H]3CN2S(=O)(=O)c2ccc(C)cc2)cc1 | · | 0.9 | 0.8 | -3.8 | · | ·
CC(Sc1nnc(C2CC2)n1C1CC1)C(=O)N(C)C1(C#N)CCCCC1 (stereo not given) | -1.1 | 4.5 | 1.9 | -7.1 | · | 2.2
COc1ccccc1C=NN=C(NN=Cc1ccccc1OC)NN=Cc1ccccc1OC | · | 8.2 | 2.0 | 1.8 | · | 8.1
COc1ccc(-c2nc3cc(NC(=O)Cc4ccc(OC)c(OC)c4)ccc3o2)cc1 | -1.3 | 2.4 | 5.6 | 42.7* | 0.0 | 5.7
O=C(NCc1ccccc1)C(C1CC1)n1c(Cc2cc(F)cc(F)c2)nc2ccccc21 (stereo not given) | · | · | 4.4 | -2.8 | · | ·
SMILES | IDE cell inh | Rpn11 block | HNF4A DNA FP | CSN deneddyl inh | TPT1 inhibitor | IDE act
C=CC#CC[N+]1(CC#Cc2ccccc2)CCOCC1 | · | 139.2* | 189.2 | 166.3* | · | -1.2
Cc1ccnc(SCc2ccc(C(=O)O)cc2)n1 | -2.2 | -3.4 | 68.7* | 1.9 | 1.9 | -2.1
CC(=O)Oc1ccc(C(=O)Nc2cccc(C(=O)c3cccc(NC(=O)c4ccc(OC(C)=O)cc4)c3)c2)cc1 | 0.8 | 23.3 | 12.3 | 108.3* | -0.2 | 5.3
O=C(c1ccco1)N1CCN(C(=O)C2CCN(S(=O)(=O)Cc3ccccc3)CC2)CC1 | 6.6 | -5.9 | 3.3 | 61.6* | -2.1 | -1.6
O=C(CCc1nc2ccccc2c(=O)[nH]1)Nc1ccc(N2CCCCC2)cc1 | 17.4* | -0.8 | -7.5 | -3.6 | -2.9 | -7.4
COc1ccc(NC(=O)C2(C)CCN2C(=O)c2ccc(C(C)(C)C)cc2)cc1OC (stereo not given) | · | 3.5 | -4.4 | 0.4 | · | ·
CC(C)(C)OC(=O)NCCc1onc(-c2ccccc2F)c1C(=O)O | · | -7.7 | 0.9 | -2.7 | · | ·
COCCN1C(=O)c2ccccc2C1c1nc2ccccc2[nH]1 (stereo not given) | · | 0.3 | -1.6 | 0.2 | · | ·
O=C(NCc1ccccc1)C(c1ccc(-c2ccccc2)cc1)N1CCN(c2ccccc2F)CC1 (stereo not given) | · | · | -0.4 | -1.7 | · | ·
CCOC(=O)Cn1c(-c2ccc(OC)cc2)c(-c2ccc(OC)cc2)nnc1=O | -0.3 | 2.6 | 32.7* | -4.6 | 1.9 | 6.4
C#CCOCCOCCOCCNc1nc(N2CCN(C(=O)CCCCCCCCCCNC(=O)[C@H](CO)n3cc(CCCSC)nn3)CC2)nc(N2CCN(C(=O)CCCCCCCCCCNC(=O)[C@H](CCCCN)n3cc(CCO)nn3)CC2)n1 | 5.4 | 5.4 | 14.2 | 13.7 | · | 22.2*
OCC[C@@H]1C[C@H](O)[C@@H](O)[C@]2(OCc3cc(C(F)(F)F)ccc32)O1 | · | 0.1 | -0.6 | 0.7 | · | ·
CN1CCN(CC(=O)n2c3c(c4ccccc42)CCCC3)CC1 | 4.7 | -0.5 | 6.2 | 39.3* | 2.0 | 1.6
COC(=O)C(C)N1C(=O)S/C(=C\c2ccc(-c3ccc(C(=O)O)cc3C)o2)C1=O (stereo not given) | 1.1 | 14.9 | -3.9 | 19.0 | 15.5 | -4.4
O=C(O)c1ccc(-n2c(-c3cc(-c4ccco4)[nH]n3)n[nH]c2=S)cc1 | 5.9 | -15.0 | -18.1 | 42.1* | 4.6 | 1.9
Cc1onc(-c2ccccc2Cl)c1C(N)=O | 5.9 | 2.5 | -0.3 | -0.1 | -3.1 | 2.1
O=C(Nc1ccccc1)Nc1sccc1-c1nc2ccccc2s1 | -0.7 | 29.0 | 7.5 | 14.1 | 12.4 | ·
CCOC(=O)c1c(NC(=O)CC2Nc3ccccc3NC2=O)sc(C)c1C (stereo not given) | -7.5 | 29.3 | 52.5* | -0.5 | 6.9 | -1.4
